Assay [1] concerns HepG2. The assay can be described thus: Induction of apoptosis in human HepG2 cells assessed as increase in Bax expression incubated for 24 hrs by Western blot analysis. The class given is functional, cell-based. Conditions: dose 1-4 µM. In outline:
(§1)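 HepG2 exposed to 1.0, 2.0 or 4.0 µM for 24 h. Lysates separated by electrophoresis and blotted onto nitrocellulose. Probed overnight at 4 °C with anti-Bcl-2, anti-BAX or anti-cleaved caspase-3, then 2 h at room temperature with anti-mouse/rabbit IgG. ECL detection, GAPDH as loading control; quantified from more than three separate experiments.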
(In general: Immunoblotting shows a protein as a band on a membrane.)

The subject of assay [2] is HepG2. Description: Inhibition of NF-kappaB in human HepG2 cells assessed as reduction in TNFalpha-induced p65 nuclear translocation at 4 uM pretreated with TNFalpha for 15 mins followed by compound addition and measured after 2 hrs by DAPI staining based fluorescence microscopy. Particulars: time 135.0 min.
Assay [3] deals with HepG2. Description: Induction of apoptosis in human HepG2 cells assessed as necrotic cells at 4 uM incubated for 24 hrs by annexin V-FITC and PI staining based flow cytometry analysis (reference value: 0.8 %). Type of assay: functional. In outline:
(§2)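 Cells seeded at 2×10^5 per well and treated 24 h with 1.0, 2.0 or 4.0 µM, or DMSO. Harvested, washed twice in cold PBS, resuspended at 1×10^5 cells/mL in buffer. Stained with Annexin V-FITC plus propidium iodide for 15 min at room temperature in the dark, then analysed by flow cytometry.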

Assay [4] has as its system SMMC-7721. The assay can be described thus: Cytotoxicity against human SMMC-7721 cells assessed as reduction in cell viability incubated for 24 hrs by MTT assay. Type of assay: functional, cell-based. Particulars: SMMC-7721, 24 h. In outline:
(§3)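 Cells kept at 37 °C in 5% CO₂. HepG2 grown in DMEM with 10% serum; HHL-5, LO2 and SMMC-7721 in 1640 medium with 10% serum. Seeded, grown 24 h, then exposed 24 h to 10, 5, 2.5, 1.25, 0.625 and 0.3125 µg/mL. MTT (5 mg/mL) added for 4 h at 37 °C; formazan dissolved in DMSO, OD read at 570 nm. IC50 averaged from three replicates.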

The subject of assay [5] is RAW264.7. Description: Inhibition of NF-kappaB in mouse RAW264.7 cells assessed as reduction in LPS-induced p65 nuclear translocation at 4 uM pretreated with LPS for 15 mins followed by compound addition and measured after 2 hrs by DAPI staining based fluorescence microscopy. Particulars: time 135.0 min.
Assay [6] has as its system HepG2. Description: Cytotoxicity against human HepG2 cells assessed as reduction in cell viability incubated for 24 hrs by MTT assay. The class given is functional, cell-based. Particulars: HepG2, 24 h. Summed up: as §3
For orientation: Tetrazolium dyes change colour on reduction, which living cells bring about.

Assay [7] relates to SMMC-7721. The assay can be described thus: Induction of apoptosis in human SMMC-7721 cells assessed as late apoptotic cells at 1 uM incubated for 24 hrs by annexin V-FITC and PI staining based flow cytometry analysis (reference value: 5.4 %). Type of assay: functional. In outline: as §2
Assay [8] concerns RAW264.7. Description: Inhibition of NF-kappaB in mouse RAW264.7 cells assessed as reduction in LPS-induced p38 phosphorylation at 1 to 4 uM incubated for 1 hr followed by LPS stimulation and measured after 30 mins by Western blot analysis. Conditions: dose 1-4 µM. Type of assay: cell-based. In outline:
(§4)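 RAW264.7 incubated 1 h with compound (1.0, 2.0, 4.0 µM), then LPS 1.0 µg/mL for 30 min before extraction. Lysates blotted to nitrocellulose and probed overnight at 4 °C for total and phospho forms of p65, IκBα, Akt, ERK1/2, JNK and p38; secondary antibody 2 h at room temperature. ECL detection, normalized to GAPDH, mean ± SD of triplicate tests.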

Assay [9] concerns SMMC-7721. The assay can be described thus: Induction of apoptosis in human SMMC-7721 cells assessed as necrotic cells at 1 uM incubated for 24 hrs by annexin V-FITC and PI staining based flow cytometry analysis (reference value: 1 %). Type of assay: functional. Summed up: as §2
On the technique in general: In flow cytometry, cells or beads pass a laser one at a time.

The subject of assay [10] is HepG2. The assay can be described thus: Induction of apoptosis in human HepG2 cells assessed as early apoptotic cells at 1 uM incubated for 24 hrs by annexin V-FITC and PI staining based flow cytometry analysis (reference value: 0.2 %). The class given is functional. In outline: as §2
The test system of assay [11] is HepG2. The assay can be described thus: Inhibition of NF-kappaB in human HepG2 cells assessed as reduction in TNFalpha-induced p65 nuclear translocation at 4 uM pretreated with LPS for 15 mins followed by compound addition and measured after 2 hrs by DAPI staining based fluorescence microscopy. The class given is cell-based. Conditions: time 135.0 min, in the assay text read “pretreated with TNF-alpha” for “pretreated with LPS”. Summed up:
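HepG2 exposed to TNF-α (10 ng/mL) for 15 min, then 4.0 µM compound for 2 h. Fixed at room temperature and blocked with 3% BSA. Anti-p65 (1:200) overnight at 4 °C, then secondary (1:200) for 30 min at room temperature. Nuclei stained with DAPI; p65 location imaged on a high-content fluorescence system. Repeated three times.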

Assay [12] deals with HepG2. The assay can be described thus: Induction of apoptosis in human HepG2 cells assessed as viable cells at 1 uM incubated for 24 hrs by annexin V-FITC and PI staining based flow cytometry analysis (reference value: 94.2 %). Type of assay: functional. Conditions: read-out: Activity. In outline: as §2
Assay [13] relates to RAW264.7. Description: Inhibition of NF-kappaB in mouse RAW264.7 cells assessed as reduction in LPS-induced IkappaBalpha phosphorylation incubated for 1 hr followed by LPS stimulation and measured after 30 mins by Western blot analysis. The class given is cell-based. Particulars: dose 1-4 µM. In outline: as §4
The subject of assay [14] is RAW264.7. Description: Antiinflammatory activity against mouse RAW264.7 cells assessed as LPS-induced TNF-alpha at 5 uM pretreated for 2 hrs followed by LPS stimulation and measured after 22 hrs by ELISA (reference value: 0 %). The class given is functional. Conditions: time 24 hrs.
For assay [15], the system named is SMMC-7721. The assay can be described thus: Induction of apoptosis in human SMMC-7721 cells assessed as early apoptotic cells at 1 uM incubated for 24 hrs by annexin V-FITC and PI staining based flow cytometry analysis (reference value: 0.3 %). Type of assay: functional. In outline: as §2
The subject of assay [16] is HepG2. The assay can be described thus: Induction of apoptosis in human HepG2 cells incubated for 24 hrs by annexin V-FITC and PI staining based flow cytometry analysis. Particulars: dose 1-4 µM. Type of assay: functional, cell-based. In outline:
as §2

Assay [17] has as its system RAW264.7. Description: Inhibition of NF-kappaB in mouse RAW264.7 cells assessed as reduction in LPS-induced ERK phosphorylation at 1 to 4 uM incubated for 1 hr followed by LPS stimulation and measured after 30 mins by Western blot analysis. Particulars: dose 1-4 µM. Type of assay: cell-based. Summed up: as §4
For assay [18], the system named is SMMC-7721. The assay can be described thus: Induction of apoptosis in human SMMC-7721 cells assessed as necrotic cells at 4 uM incubated for 24 hrs by annexin V-FITC and PI staining based flow cytometry analysis (reference value: 1 %). Type of assay: functional. Summed up: as §2
Assay [19] has as its system HepG2. Description: Induction of apoptosis in human HepG2 cells assessed as late apoptotic cells at 1 uM incubated for 24 hrs by annexin V-FITC and PI staining based flow cytometry analysis (reference value: 4.8 %). The class given is functional. Summed up: as §2
For assay [20], the system named is SMMC-7721. Description: Induction of apoptosis in human SMMC-7721 cells incubated for 24 hrs by annexin V-FITC and PI staining based flow cytometry analysis. Type of assay: functional, cell-based. Conditions: dose 1-4 µM. Summed up: as §2
The subject of assay [21] is HepG2. Description: Induction of apoptosis in human HepG2 cells assessed as decrease in Bcl-2 expression incubated for 24 hrs by Western blot analysis. Type of assay: functional, cell-based. Conditions: dose 1-4 µM. In outline: as §1
For assay [22], the system named is RAW264.7. Description: Inhibition of NF-kappaB in mouse RAW264.7 cells assessed as reduction in LPS-induced JNK phosphorylation at 1 to 4 uM incubated for 1 hr followed by LPS stimulation and measured after 30 mins by Western blot analysis. Type of assay: cell-based. Conditions: dose 1-4 µM. In outline:
as §4

Assay [23] relates to SMMC-7721. The assay can be described thus: Induction of apoptosis in human SMMC-7721 cells assessed as late apoptotic cells at 4 uM incubated for 24 hrs by annexin V-FITC and PI staining based flow cytometry analysis (reference value: 5.4 %). The class given is functional. In outline:
as §2

Results on 1 molecule are retold here after ChEMBL document CHEMBL4680257, “Discovery of novel NF-кB inhibitor based on scaffold hopping: 1,4,5,6,7,8-hexahydropyrido[4,3-d]pyrimidine” (Eur J Med Chem, 2020).

pIC50: −log10 of the molar value. Active and inactive are the calls of the source. The rule behind the calls is not given here.

`Cl.NC1=NC(c2cccc(F)c2)C2=C(N1)/C(=C/c1cccc(F)c1)CN(S(=O)(=O)c1ccc(C(F)(F)F)cc1)C2` (stereo not drawn): the Activity result with HepG2 [1] is “Dose-dependent effect”; in the assay with HepG2 [3], 1.2%; with SMMC-7721 [7] it was 15.1%; in the assay on SMMC-7721 [9], 0.7%; in the assay with HepG2 [10] it was 53.4%; with SMMC-7721 [15] it was 3.2%. Also, the Activity result with HepG2 [16] was “Dose-dependent effect”; with SMMC-7721 [18], 12.9%; with HepG2 [19], 10.5%; in the assay with SMMC-7721 [20], “Dose-dependent effect”; in the assay on HepG2 [21], “Dose-dependent effect”; in the assay with SMMC-7721 [23] it was 9.2%. The inhibition entry in the assay on HepG2 [2], with RAW264.7 [5], in the assay with RAW264.7 [8], in the assay with HepG2 [11], in the assay on RAW264.7 [17] and with RAW264.7 [22] was “Active” each time. In addition, the pIC50 was 5.62 in the assay with SMMC-7721 [4] and 5.68 with HepG2 [6]. Also, the viability at 1 µM in the assay on HepG2 [12] is 35.3%. Also, the inhibition result with RAW264.7 [13] was “Dose-dependent effect”. The inhibition at 5 µM with RAW264.7 [14] stood at 88.5%.

In general, inhibition refers to the change of the read-out against control, counted positive when it falls. The term pIC50 denotes the IC50 on a negative log10 scale, so that one unit is a factor of ten.
